Data taken from ChEMBL document CHEMBL3585281, “Antibacterial Labdane Diterpenoids from Vitex vestita” (2015).
Values after ≈ are worked out from the molar mass of the structure shown.

Columns and labels:
Format in all cases: functional
Bacillus cereus [1] = test: Antibacterial activity against Bacillus cereus CIP 6624 after 18 hrs by agar dilution method; conditions: CIP 6624, 18 h
Method in brief: (§1)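 Agar-dilution MIC against Gram-positive strains. Compounds in DMSO, geometric dilutions giving final 100−0.75 mg/L in Mueller Hinton agar. Strains grown 18 h at 37 °C in trypticase soy broth, diluted in sterile water, spotted by Steers inoculator (about 1000 UFC/spot). Plates incubated 18 h at 37 °C; DMSO blank; ofloxacin positive control. MIC = lowest concentration with no visible growth.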

Bacillus cereus [2] = test: Antibacterial activity against Bacillus cereus N190 after 18 hrs by agar dilution method; conditions: N190, 18 h; method in brief: as §1
Bacillus cereus [3] = test: Antibacterial activity against Bacillus cereus N258 after 18 hrs by agar dilution method; conditions: N258, 18 h; method in brief: as §1
Bacillus cereus [4] = test: Antibacterial activity against Bacillus cereus N349 after 18 hrs by agar dilution method; conditions: N349, 18 h; method in brief: as §1
Bacillus spizizenii = test: Antibacterial activity against Bacillus subtilis ATCC 6633 after 18 hrs by agar dilution method; conditions: ATCC 6633, 18 h; method in brief: as §1
Corynebacterium striatum = test: Antibacterial activity against Corynebacterium striatum N840 after 18 hrs by agar dilution method; conditions: N840, 18 h; method in brief: as §1
Enterococcus avium = test: Antibacterial activity against Enterococcus avium CIP 104053 after 18 hrs by agar dilution method; conditions: CIP 104053, 18 h; method in brief: as §1
[5] = test system: Enterococcus casseliflavus; test: Antibacterial activity against Enterococcus casseliflavus N487 after 18 hrs by agar dilution method; conditions: N487, 18 h; method in brief: as §1
[6] = test system: Enterococcus casseliflavus; test: Antibacterial activity against Enterococcus casseliflavus CIP 103018 after 18 hrs by agar dilution method; conditions: CIP 103018, 18 h; method in brief: as §1
Enterococcus durans = test: Antibacterial activity against Enterococcus durans CIP 104999 after 18 hrs by agar dilution method; conditions: CIP 104999, 18 h; method in brief: as §1
Enterococcus faecalis [7] = test: Antibacterial activity against Enterococcus faecalis CIP 103214 after 18 hrs by agar dilution method; conditions: CIP 103214, 18 h; method in brief: as §1
Enterococcus faecalis [8] = test: Antibacterial activity against Enterococcus faecalis CIP 104676 after 18 hrs by agar dilution method; conditions: CIP 104676, 18 h; method in brief: as §1
Enterococcus faecalis [9] = test: Antibacterial activity against Enterococcus faecalis N491 after 18 hrs by agar dilution method; conditions: N491, 18 h; method in brief: as §1
Enterococcus faecalis [10] = test: Antibacterial activity against Enterococcus faecalis N518 after 18 hrs by agar dilution method; conditions: N518, 18 h; method in brief: as §1
Enterococcus faecalis [11] = test: Antibacterial activity against Enterococcus faecalis N520 after 18 hrs by agar dilution method; conditions: N520, 18 h; method in brief: as §1
Enterococcus faecium [12] = test: Antibacterial activity against Enterococcus faecium CIP 103014 after 18 hrs by agar dilution method; conditions: CIP 103014, 18 h; method in brief: as §1
Enterococcus faecium [13] = test: Antibacterial activity against Enterococcus faecium CIP 107387 after 18 hrs by agar dilution method; conditions: CIP 107387, 18 h; method in brief: as §1
Enterococcus faecium [14] = test: Antibacterial activity against Enterococcus faecium N490 after 18 hrs by agar dilution method; conditions: N490, 18 h; method in brief: as §1
Enterococcus faecium [15] = test: Antibacterial activity against Enterococcus faecium N507 after 18 hrs by agar dilution method; conditions: N507, 18 h; method in brief: as §1
Enterococcus faecium [16] = test: Antibacterial activity against Enterococcus faecium N733 after 18 hrs by agar dilution method; conditions: N733, 18 h; method in brief: as §1
Enterococcus faecium [17] = test: Antibacterial activity against Enterococcus faecium N823 after 18 hrs by agar dilution method; conditions: N823, 18 h; method in brief: as §1
Enterococcus gallinarum [18] = test: Antibacterial activity against Enterococcus gallinarum CIP 105985 after 18 hrs by agar dilution method; conditions: CIP 105985, 18 h; method in brief: as §1
Enterococcus gallinarum [19] = test: Antibacterial activity against Enterococcus gallinarum N489 after 18 hrs by agar dilution method; conditions: N489, 18 h; method in brief: as §1
Enterococcus gallinarum [20] = test: Antibacterial activity against Enterococcus gallinarum N492 after 18 hrs by agar dilution method; conditions: N492, 18 h; method in brief: as §1
Enterococcus hirae = test: Antibacterial activity against Enterococcus hirae CIP 5855 after 18 hrs by agar dilution method; conditions: CIP 5855, 18 h; method in brief: as §1
Listeria innocua = test: Antibacterial activity against Listeria innocua E044 after 18 hrs by agar dilution method; conditions: E044, 18 h; method in brief: as §1
Listeria monocytogenes [21] = test: Antibacterial activity against Listeria monocytogenes CIP 103575 after 18 hrs by agar dilution method; conditions: CIP 103575, 18 h; method in brief: as §1
Listeria monocytogenes [22] = test: Antibacterial activity against Listeria monocytogenes N783 after 18 hrs by agar dilution method; conditions: N783, 18 h; method in brief: as §1
Listeria monocytogenes [23] = test: Antibacterial activity against Listeria monocytogenes N836 after 18 hrs by agar dilution method; conditions: N836, 18 h; method in brief: as §1
Listeria monocytogenes [24] = test: Antibacterial activity against Listeria monocytogenes N851 after 18 hrs by agar dilution method; conditions: N851, 18 h; method in brief: as §1
Staphylococcus aureus [25] = test: Antibacterial activity against Staphylococcus aureus ATCC 25923 after 18 hrs by agar dilution method; conditions: ATCC 25923, 18 h; method in brief: as §1
Staphylococcus aureus [26] = test: Antibacterial activity against Staphylococcus aureus ATCC 9144 oxford after 18 hrs by agar dilution method; method in brief: as §1
Staphylococcus aureus [27] = test: Antibacterial activity against Staphylococcus aureus CIP 483 after 18 hrs by agar dilution method; conditions: CIP 483, 18 h; method in brief: as §1
Staphylococcus aureus [28] = test: Antibacterial activity against Staphylococcus aureus CIP 53154 after 18 hrs by agar dilution method; conditions: CIP 53154, 18 h; method in brief: as §1
Staphylococcus aureus [29] = test: Antibacterial activity against Staphylococcus aureus CIP 53156 after 18 hrs by agar dilution method; conditions: CIP 53156, 18 h; method in brief: as §1
Staphylococcus aureus [30] = test: Antibacterial activity against Staphylococcus aureus CIP 5710 after 18 hrs by agar dilution method; conditions: CIP 5710, 18 h; method in brief: as §1
Staphylococcus aureus [31] = test: Antibacterial activity against Staphylococcus aureus CIP 7625 after 18 hrs by agar dilution method; conditions: CIP 7625, 18 h; method in brief: as §1
Staphylococcus aureus [32] = test: Antibacterial activity against Staphylococcus aureus CRBIP 2121 after 18 hrs by agar dilution method; conditions: CRBIP 2121, 18 h; method in brief: as §1
[33] = test system: Staphylococcus epidermidis; test: Antibacterial activity against Staphylococcus epidermidis CIP 53124 after 18 hrs by agar dilution method; conditions: CIP 53124, 18 h; method in brief: as §1
[34] = test system: Staphylococcus haemolyticus; test: Antibacterial activity against Staphylococcus haemolyticus CIP 8156 after 18 hrs by agar dilution method; conditions: CIP 8156, 18 h; method in brief: as §1
[35] = test system: Staphylococcus intermedius; test: Antibacterial activity against Staphylococcus intermedius N987 after 18 hrs by agar dilution method; conditions: N987, 18 h; method in brief: as §1
[36] = test system: Staphylococcus lugdunensis; test: Antibacterial activity against Staphylococcus lugdunensis ATCC 43809 after 18 hrs by agar dilution method; conditions: ATCC 43809, 18 h; method in brief: as §1
[37] = test system: Staphylococcus saprophyticus; test: Antibacterial activity against Staphylococcus saprophyticus CIP 76125 after 18 hrs by agar dilution method; conditions: CIP 76125, 18 h; method in brief: as §1
[38] = test system: Staphylococcus saprophyticus; test: Antibacterial activity against Staphylococcus saprophyticus E260 after 18 hrs by agar dilution method; conditions: E260, 18 h; method in brief: as §1
Mammaliicoccus sciuri = test: Antibacterial activity against Staphylococcus sciuri N993 after 18 hrs by agar dilution method; conditions: N993, 18 h; method in brief: as §1
Streptococcus agalactiae = test: Antibacterial activity against Streptococcus agalactiae CIP 103227 after 18 hrs by agar dilution method; conditions: ATCC 13813, 18 h; method in brief: as §1
MRC5 [39] = test: Cytotoxicity against human MRC5 cells assessed as growth inhibition at 10^-5 M after 72 hrs by MTS assay relative to control; conditions: MRC5, 72 h, read-out: GI
Method in brief: (§2)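 Cells from ATCC; HCT-116 grown in RPMI 1640 and MRC5 in DMEM, each with 10% FCS and 1% glutamine, 37 °C, 5% CO2. Seeded at 2.5 × 10^3 cells/well, cultured 24 h, then exposed to compounds at 1 and 10 μM final for 72 h. MTS read-out, absorbance 490 nm; percent index from treated/control OD490 × 100, three experiments.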

MRC5 [40] = test: Cytotoxicity against human MRC5 cells assessed as growth inhibition at 10^-6 M after 72 hrs by MTS assay relative to control; conditions: MRC5, 72 h, read-out: GI; method in brief: as §2
HCT-116 [41] = test: Cytotoxicity against human HCT116 cells assessed as growth inhibition at 10^-5 M after 72 hrs by MTS assay relative to control; conditions: HCT-116, 72 h, read-out: GI; method in brief: as §2
HCT-116 [42] = test: Cytotoxicity against human HCT116 cells assessed as growth inhibition at 10^-6 M after 72 hrs by MTS assay relative to control; conditions: HCT-116, 72 h, read-out: GI; method in brief: as §2

## C=C(CC(=O)O)C(=O)C[C@H]1C(=C)CC[C@H]2C(C)(C)CCC[C@]12C
Bacillus cereus [1]
  MIC: 50 µM (≈ 15.9 µg/mL)
Bacillus cereus [2]
  MIC: 25 µM (≈ 7.96 µg/mL)
Bacillus cereus [3]
  MIC: 50 µM (≈ 15.9 µg/mL)
Bacillus cereus [4]
  MIC: 50 µM (≈ 15.9 µg/mL)
Bacillus spizizenii
  MIC: 100 µM (≈ 31.8 µg/mL)
Corynebacterium striatum
  MIC: 158 µM (≈ 50.3 µg/mL)
Enterococcus avium
  MIC: > 158 µM
[5]
  MIC: > 158 µM
[6]
  MIC: > 158 µM
Enterococcus durans
  MIC: > 158 µM
Enterococcus faecalis [7]
  MIC: > 158 µM
Enterococcus faecalis [8]
  MIC: > 158 µM
Enterococcus faecalis [9]
  MIC: > 158 µM
Enterococcus faecalis [10]
  MIC: > 158 µM
Enterococcus faecalis [11]
  MIC: > 158 µM
Enterococcus faecium [12]
  MIC: > 158 µM
Enterococcus faecium [13]
  MIC: > 158 µM
Enterococcus faecium [14]
  MIC: 158 µM (≈ 50.3 µg/mL)
Enterococcus faecium [15]
  MIC: > 158 µM
Enterococcus faecium [16]
  MIC: > 158 µM
Enterococcus faecium [17]
  MIC: > 158 µM
Enterococcus gallinarum [18]
  MIC: > 158 µM
Enterococcus gallinarum [19]
  MIC: 158 µM (≈ 50.3 µg/mL)
Enterococcus gallinarum [20]
  MIC: > 158 µM
Enterococcus hirae
  MIC: > 158 µM
Listeria innocua
  MIC: 158 µM (≈ 50.3 µg/mL)
Listeria monocytogenes [21]
  MIC: 158 µM (≈ 50.3 µg/mL)
Listeria monocytogenes [22]
  MIC: 158 µM (≈ 50.3 µg/mL)
Listeria monocytogenes [23]
  MIC: > 158 µM
Listeria monocytogenes [24]
  MIC: 158 µM (≈ 50.3 µg/mL)
Staphylococcus aureus [25]
  MIC: 158 µM (≈ 50.3 µg/mL)
Staphylococcus aureus [26]
  MIC: 158 µM (≈ 50.3 µg/mL)
Staphylococcus aureus [27]
  MIC: 158 µM (≈ 50.3 µg/mL)
Staphylococcus aureus [28]
  MIC: 158 µM (≈ 50.3 µg/mL)
Staphylococcus aureus [29]
  MIC: 158 µM (≈ 50.3 µg/mL)
Staphylococcus aureus [30]
  MIC: 100 µM (≈ 31.8 µg/mL)
Staphylococcus aureus [31]
  MIC: 158 µM (≈ 50.3 µg/mL)
Staphylococcus aureus [32]
  MIC: 100 µM (≈ 31.8 µg/mL)
[33]
  MIC: 158 µM (≈ 50.3 µg/mL)
[34]
  MIC: 158 µM (≈ 50.3 µg/mL)
[35]
  MIC: 100 µM (≈ 31.8 µg/mL)
[36]
  MIC: 158 µM (≈ 50.3 µg/mL)
[37]
  MIC: 158 µM (≈ 50.3 µg/mL)
[38]
  MIC: 158 µM (≈ 50.3 µg/mL)
Mammaliicoccus sciuri
  MIC: 158 µM (≈ 50.3 µg/mL)
Streptococcus agalactiae
  MIC: 100 µM (≈ 31.8 µg/mL)
MRC5 [39]
  inhibition of growth at 10 µM: 25%
MRC5 [40]
  inhibition of growth at 1 µM: 22%
HCT-116 [41]
  inhibition of growth at 10 µM: 46%
HCT-116 [42]
  inhibition of growth at 1 µM: 0%
